Bioassay records as filed in PubChem BioAssay.
FGF22 binding: binders of recombinant human FGF22 by thermal shift. Q9HCT0. SYPRO orange fluorescence; percent of sucrose octasulfate shift, DMSO zero. activity (Tm shift, normalised), % at 9.99 µM. hit rate 1.5% among 340,000;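 active = mean Tm shift, scaled 0 neutral to 100 positive control, at about 1.3% or above, every replicate too, limit read from the data; inconclusive = no clear call, values can overlap the other calls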
Target sequence (Q9HCT0 whole entry, looked up): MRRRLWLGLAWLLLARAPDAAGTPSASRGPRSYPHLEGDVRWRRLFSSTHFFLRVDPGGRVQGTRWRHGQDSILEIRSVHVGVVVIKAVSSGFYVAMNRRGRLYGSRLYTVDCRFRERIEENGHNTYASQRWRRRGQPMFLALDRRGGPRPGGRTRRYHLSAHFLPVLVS
C2C12 statin: suppression of simvastatin myotoxicity; rescue of ATP level, % at 7.49 µM; C2C12 myotubes + simvastatin, ATP luminescence, 48 h; scaled: DMSO 0, geranylgeraniol control 100; AID 602340; hit rate 0.78% among 330,000;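 active = mean ATP rescue above about 67%, or every replicate alone reaching that limit, limit read from the data, passing the limit was not always enough; inconclusive = no clear call, values can overlap the other calls; inactive = mean under the limit and some replicate under it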;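 also: myotubes were challenged with 10 µM simvastatin during compound exposure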
DENV2 CPE rescue: protects cells from dengue virus 2 cytopathic effect; DENV2-infected cells, cytopathic effect rescue, plate reader; CPE inhibition, % at 9.99 µM; hit rate 1.7% among 350,000; AID 651640; in the data active = CPE inhibition above about 20%, passing the limit was not always enough; inconclusive = no clear call, values can overlap the other calls; tested in BHK-21 cells;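 also: 0% = median of neutral control wells and 100% = median of positive control wells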
E-selectin induc: induces E-selectin expression in human endothelial cells | P16581 | HUVEC E-selectin immunofluorescence imaging; normalized: neutral wells 0, TNF-alpha wells 100 | activation, % at 7.58 µM | hit rate 0.37% among 260,000 | AID 686992;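 active = mean E-selectin-positive cell signal at least 10% of the positive control, reached in at least 60% of replicates, without over 20% cell loss; inconclusive = no rule given, readout overlaps actives, possibly toxicity-flagged; inactive = the rest, including those meeting only one limit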
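Assay system: HUVEC primary endothelial cells. Input: 3,000 HUVEC seeded per well. Doses: one compound dose added by pin transfer. Read-out basis: % PE-positive cells. Benchmarks: TNF-alpha high, DMSO low. Detection: immunofluorescence imaging. Buffer or medium: EGM-2, gelatin.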
Xi reactivation: reactivates the inactive X chromosome in mouse fibroblasts; activation, % at 7.58 µM; XiGFP mouse fibroblasts, % GFP-positive cells imaging, 3 d; cells co-treated with 5-aza-dC sensitizer; scaled so ellipticine positive control = 100%; hit rate 0.055% among 360,000; AID 743238;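 active = mean normalized replicate activation at least 10% and every replicate at or above 10%; inconclusive = only one of the two criteria met; inactive = mean below 10% and not all replicates reach 10%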;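 also: 0% = median of on-plate neutral control wells and 100% = ellipticine 6 µM median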
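Material: XiGFP fibroblasts, SV40-immortalized; Buffer or medium: DMEM containing 5-aza-dC; Compound dosing: single point; Times: 3 days compound exposure.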
PglD inh: inhibitors of Campylobacter jejuni PglD acetyltransferase; hit rate 0.098% among 360,000; inhibition, % at 12.5 µM; purified PglD enzyme, DTNB colorimetric CoA detection; in the data active = inhibition above about 16%, passing the limit was not always enough; inconclusive = no clear call, values can overlap the other calls
Starred values were filed as active, the others as inactive; u = inconclusive; x = no result given. Rows were chosen to be rich in hits. Some 3.3% of all compounds tested hit in one or more screens of this group.

SMILES | FGF22 binding | C2C12 statin | DENV2 CPE rescue | E-selectin induc | Xi reactivation | PglD inh
Cc1ccccc1-c1ccccc1[C@H]1[C@@H](C#N)N(C(=O)c2ccccc2)[C@@H]1CO | -0.6 | x | 2.5 | x | x | x
COc1ccccc1C/C(N)=N/OC(=O)/C=C/c1ccccc1 | 43.3* | 9.6 | 8.2 | -0.1 | -0.1 | -8.2
C#CCNC(=O)C1=C[C@H](c2ccc3c(c2)OCO3)C[C@H](OCCCCO)O1 | -0.3 | x | 26.2* | -0.1 | 0.1 | x
O=C(C[C@@H]1CC[C@@H](NC(=O)CN2CCOCC2)[C@H](CO)O1)NCc1cccc(F)c1 | 0.0 | 4.7 | u | 4.2 | -0.1 | -3.6
C[C@@H]1CN([C@H](C)CO)C(=O)c2cccc(NC(=O)Nc3ccc4c(c3)OCO4)c2O[C@@H]1CN(C)Cc1ccc(C(F)(F)F)cc1 | -0.7 | -25.9 | 36.4* | 0.8 | 0.1 | 0.3
C[C@@H]1CN([C@@H](C)CO)C(=O)Cc2cc(NS(=O)(=O)c3ccc(F)cc3)ccc2O[C@@H]1CN(C)C(=O)Nc1ccccc1 | 0.3 | 4.8 | -1.1 | 0.0 | -0.2 | 5.1
COc1cc(COCC(O)CN2CCc3ccccc3C2)cc(OC)c1OC (stereo not given) | 43.7* | -5.8 | -6.3 | 0.1 | -0.1 | -5.6
C[C@@H]1CN([C@@H](C)CO)C(=O)Cc2cc(NC(=O)CCN3CCOCC3)ccc2O[C@H]1CN(C)Cc1ccccc1 | -0.8 | -7.5 | -4.3 | -0.1 | -0.2 | 2.2
Cc1ccc(S(=O)(=O)N(C)C[C@@H]2OCCCC[C@H](C)Oc3ccc(NS(=O)(=O)c4c(C)noc4C)cc3C(=O)N([C@H](C)CO)C[C@@H]2C)cc1 | -0.1 | x | 89.5* | x | 0.1 | -4.1
CCN(CC)CCNc1ccc(CO)c2oc3cc(Cl)ccc3c(=O)c12 | -0.1 | -1.9 | 64.0* | x | 0.0 | 0.6
CC(=O)NCCn1c(SCc2cc(=O)n3cc(Cl)ccc3n2)nc2ccccc2c1=O | x | 75.3* | x | x | x | -1.9
CC(C)NC(=O)Nc1ccc2c(c1)C(=O)N([C@H](C)CO)C[C@@H](C)[C@H](CN(C)Cc1ccc3c(c1)OCO3)OCCCC[C@@H](C)O2 | 0.0 | x | 14.0 | x | -0.1 | -2.0
CCOC(=O)NC1CCc2cc(OC)c(OC)c(OC)c2-c2ccc(SC)c(=O)cc21 (stereo not given) | -0.1 | x | u | 1.7 | 0.0 | x
CC(C)(C)OC(=O)NOCC(=O)N(CC(=O)c1ccccc1)Cc1ccccc1 | 0.3 | 3.4 | 28.7* | -0.1 | -0.1 | 10.4
O=C(NCC[C@H]1CC[C@H](NC(=O)c2cnccn2)[C@H](CO)O1)Nc1ccc(F)cc1 | -0.3 | 4.9 | -1.2 | -0.1 | -0.3 | -2.9
C[C@@H]1CN([C@@H](C)CO)C(=O)c2cc(C3=CCCCC3)cnc2O[C@H]1CN(C)C(=O)c1ccccc1 | -0.2 | 14.5 | -16.9 | 0.5 | -1.1 | -3.5
OC(CN1CCN(C(c2ccccc2)c2ccccc2)CC1)c1ccccc1 (stereo not given) | x | 10.6 | x | x | x | 7.4
Cc1ccc(S(=O)(=O)Nc2ccc3c(c2)C(=O)N([C@@H](C)CO)C[C@@H](C)[C@@H](CN(C)S(=O)(=O)c2c(C)noc2C)OCCCC[C@@H](C)O3)cc1 | -0.4 | x | 28.4* | x | 0.2 | -1.7
C=CCOc1ccc(CNn2nnnc2N)cc1 | x | x | x | x | x | 4.2
CN1C2CCC1/C(=C\c1ccccc1)C(=O)/C2=C\c1ccccc1 | x | 67.2* | x | x | x | 1.4
C[C@H](CO)N1C[C@H](C)[C@H](CN(C)C(=O)NC2CCCCC2)Oc2ccc(NC(=O)CCN3CCOCC3)cc2C1=O | 0.0 | -4.1 | 4.6 | 11.5 | -0.1 | -1.8
O=C(Cc1cccs1)Nc1nnc(Cc2ccccc2)s1 | x | 121.2* | x | x | x | 4.0
COc1ccc(Cn2c(C)nc([N+](=O)[O-])c2SCC(=O)O)cc1[N+](=O)[O-] | 0.4 | x | 1.2 | x | 0.0 | x
COc1ccc([C@@H]2CC=C(C(=O)O)[C@H](c3ccccc3)N2S(=O)(=O)c2ccc(C)cc2)cc1OC | -0.2 | 17.7 | 48.8* | -0.2 | 0.0 | 6.1
COc1ccc(S(=O)(=O)N2CCC(C(=O)NCc3ccccc3)CC2)cc1OC | 43.3* | x | 7.0 | 0.4 | 0.0 | x
SMILES | FGF22 binding | C2C12 statin | DENV2 CPE rescue | E-selectin induc | Xi reactivation | PglD inh
COc1ccc(NC(=O)N(C)C[C@H]2Oc3ccc(NS(=O)(=O)c4ccc(Cl)cc4)cc3C(=O)N([C@@H](C)CO)C[C@H]2C)cc1 | -0.4 | x | -9.5 | 4.2 | -1.3 | 2.1
C[C@@H]1CN([C@H](C)CO)C(=O)c2cc(N(C)C)ccc2O[C@@H](C)CCCCO[C@H]1CN(C)S(=O)(=O)c1cn(C)cn1 | x | 10.1 | 3.5 | 0.0 | 0.2 | 1.2
CCC(=O)N1C[C@H](C)[C@H](OC)CN(C)C(=O)c2cc(NC(=O)c3ccccc3)ccc2OC[C@@H]1C | -0.1 | 6.9 | -2.2 | 0.1 | 0.7 | -1.9
COc1ccc(S(=O)(=O)N[C@H]2C=C[C@H](CC(=O)NCCc3ccccc3)O[C@@H]2CO)cc1 | -0.7 | -7.5 | -11.0 | 0.3 | -0.3 | -1.6
C[C@@H]1CN([C@@H](C)CO)C(=O)c2cc(NC(=O)Nc3ccc(C(F)(F)F)cc3)ccc2O[C@@H]1CN(C)C(=O)Nc1ccc(F)cc1 | 0.9 | -18.2 | 1.5 | -0.3 | -1.0 | -0.8
Cc1cc(C)c2c(CN3CCN(Cc4ccc5c(c4)OCO5)CC3)cc(=O)oc2c1 | x | 150.3* | x | x | x | 1.7
O=C(O)c1ccc(NS(=O)(=O)c2ccc(C(=O)Nc3ccccc3)cc2)cc1 | -0.1 | -6.8 | -5.6 | -0.2 | 0.1 | 0.0
COc1ccc2c(c1)CCc1c(C(=O)Nc3ccn(Cc4ccc(C)cc4)n3)noc1-2 | 27.7* | -53.6 | 12.2 | x | x | 1.7
CCCNC(=O)N1[C@H](CO)[C@@H](c2ccc(-c3cccc(OC)c3)cc2)[C@@H]1C#N | -0.2 | 38.6 | x | -0.1 | 0.3 | 1.8
CC(C)(C)NC(=O)COC(=O)c1ccc(Cl)nc1 | 43.3* | 1.4 | 9.8 | x | 0.0 | -1.3
N/C(Cc1nc(-c2ccc(Br)cc2)cs1)=N\O | 43.4* | x | -2.0 | 8.4 | 0.3 | x
CCO[C@H]1OC(C(=O)N2CCN(Cc3ccc4c(c3)OCO4)CC2)=C[C@@H](C)[C@@H]1CCCO | 9.2* | -0.1 | -1.8 | -0.2 | -0.1 | -5.1
Cn1cccc1-c1cc(C(=O)N/N=C/c2ccc([N+](=O)[O-])cc2)[nH]n1 | -0.1 | -63.5 | 3.3 | x | 0.1 | 5.0
O=C(Cc1cccnc1)N1CC2(C1)[C@@H](c1ccccc1)[C@@H](CO)N2C(=O)C1CCOCC1 | 0.0 | x | 22.3* | 0.0 | 0.1 | x
Cc1ccc(-c2nn(-c3cc(N4CCNCC4)ccc3[N+](=O)[O-])c(=O)c3ccccc23)cc1 | -0.2 | x | 1.1 | 66.4* | -0.1 | x
